Measurements from paper PMC7888481 (Journal of natural products, 2020).
“Also recorded” adds a separate entry of the source.

Legend:
[1] = molecular target: T1, recombinant human sEH (Homo sapiens, UniProt P34913); test: sEH inhibition assay; assay type: biochemical
T1 sequence (P34913 1-555): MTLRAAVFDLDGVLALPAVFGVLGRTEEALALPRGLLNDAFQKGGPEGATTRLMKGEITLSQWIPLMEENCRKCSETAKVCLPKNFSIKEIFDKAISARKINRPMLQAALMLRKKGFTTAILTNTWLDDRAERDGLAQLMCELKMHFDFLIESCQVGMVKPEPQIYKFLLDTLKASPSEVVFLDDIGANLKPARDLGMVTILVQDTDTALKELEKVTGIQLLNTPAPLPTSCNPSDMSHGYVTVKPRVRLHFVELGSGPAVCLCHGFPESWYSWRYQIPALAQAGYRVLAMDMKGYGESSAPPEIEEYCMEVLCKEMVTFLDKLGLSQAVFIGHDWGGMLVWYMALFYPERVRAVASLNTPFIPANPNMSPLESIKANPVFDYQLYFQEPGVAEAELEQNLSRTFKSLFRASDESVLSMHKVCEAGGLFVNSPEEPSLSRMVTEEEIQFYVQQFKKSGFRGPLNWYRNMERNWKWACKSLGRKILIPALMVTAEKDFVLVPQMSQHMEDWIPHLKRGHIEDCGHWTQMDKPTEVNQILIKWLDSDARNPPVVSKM
Procedure, shortened: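 Fluorescence assay on recombinant human sEH, test compound in serial dilution. Substrate MNPC at 5 μM final is hydrolysed to fluorescent 6-methoxynaphthaldehyde, read at λex 330 nm and λem 465 nm. IC50 determined in triplicate and the mean reported. Reference inhibitor t-TUCB run in parallel to validate the assay.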

[2] = system: Human FAAH; conditions: read-out: Human FAAH IC50; literature values ref 27; cited from earlier work
[3] = Pharmacokinetics after oral administration in rats; assay type: in vivo; conditions: rat, 100 mg/kg oral
Procedure, shortened: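 Male Sprague-Dawley rats, 8 weeks old, 250–300 g, n=4/group. Test compound given once at 100 mg/kg in 100% NEOBEE 1053 by oral gavage. Each sample added to 100 μL water with 0.1% EDTA, vortexed, stored at −80 °C, then processed and quantified by a previously reported method.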

[4] = system: LPS-induced inflammatory pain; test: LPS-induced inflammatory pain model; assay type: in vivo; conditions: rat, 100 mg/kg oral, LPS intraplantar, 6-h time-course, n=4/group
[5] = system: CB1 receptor; conditions: cited from earlier work

Row | SMILES | IC50 [2] [µM] | also measured
1 | CCCCC/C=C\C/C=C\CCCCCCCC(=O)NCCc1ccccc1 [Compound 18, N-Phenethyloctadeca-9Z,12Z-dienamide] | – | IC50 [1]: 0.028 µM
2 | CCCCCCCCCCCCCCCCCC(=O)NCc1ccccc1 [Compound 2, N-Benzyloctadecanamide] | > 100 | –
3 | CCCCCCCC/C=C\CCCCCCCC(=O)NCc1ccccc1 [Compound 3, N-Benzyloctadec-9Z-enamide] | 16.7 | –
4 | CCCCC/C=C\C/C=C\CCCCCCCC(=O)NCc1ccccc1 [Compound 4, N-Benzyloctadeca-9Z,12Z-dienamide] | 10.8 | time at which concentration peaked in the blood [3]: ≤ 3 h; paw withdrawal thresholds (pain relief) relative to vehicle control ([4]; 100 mg/kg): significantly increased; also recorded: efficacious; binding to the CB1 receptor [5]: selectively bind
5 | CCCCCCCC/C=C\CCCCCCCC(=O)NCc1cccc(OC)c1 [Compound 10, N-(3-Methoxybenzyl)octadec-9Z-enamide] | 11 | –
6 | CC/C=C\C/C=C\C/C=C\CCCCCCCC(=O)NCc1ccccc1 [Compound 5, N-Benzyloctadeca-9Z,12Z,15Z-trienamide] | 41.8 | paw withdrawal thresholds (pain relief) relative to vehicle control [4]: not significant
7 | CCCCCCCCCCCCCCCC(=O)NCc1ccccc1 [Compound 1, N-benzylpalmitamide] | > 100 | –
8 | CC/C=C\C/C=C\C/C=C\CCCCCCCC(=O)NCc1cccc(OC)c1 [Compound 12, N-(3-Methoxybenzyl)octadeca-9Z,12Z,15Z-trienamide] | 13.7 | –
9 | CCCCC/C=C\C/C=C\CCCCCCCC(=O)NCc1cccc(OC)c1 [Compound 11, N-(3-Methoxybenzyl)octadeca-9Z,12Z-dienamide] | 10.3 | –
